Screens deposited in PubChem BioAssay by several laboratories.
CYP2C9 inh: blockers of cytochrome P450 2C9 activity – biochemical, luminescence, ADME assay, primary screen | P11712 | CYP2C9 Supersomes, luciferin-H conversion | inhibition, % at 5 µM | 96,000 tested, 20% active;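 active = blocking of liver enzyme CYP2C9 beyond about 50% at 5 µM, limit read from the data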
Rev-RRE block: HIV-1 Rev-RRE binding inhibitors, primary screen, biochemical, FRET, protein-RNA interaction | 97,000 tested, 0.79% active | P05866 | Rev peptide-RRE RNA binding | inhibition, % at 8 µM;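 active = inhibition above the screen-wide mean plus 3 SD, cut at about 35% in these data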
Target sequence (P05866 whole entry, looked up): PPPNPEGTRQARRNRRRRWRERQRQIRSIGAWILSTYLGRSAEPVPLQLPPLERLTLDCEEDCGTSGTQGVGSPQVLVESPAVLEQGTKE
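Test system: Cy5-tagged RRE RNA duplex with fluorescein-tagged Rev peptide; Probe or stimulus: labelled Rev peptide; Schedule: 5 min preincubation and 15 min binding, 25 °C; Signal: FRET fluorescence readout; Evaluation: % inhibition from 671/540 nm acceptor-to-donor ratio, scaled between controls; Control set: DMSO and neomycin B.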
Cav3 T inh: Cav3.2 calcium influx blockers – cell-based, Fluo-4 calcium fluorescence, FDSS, MLSMR library, primary screen; Voltage-dependent T-type calcium channel subunit alpha-1H (Homo sapiens), O95180; Cav3.2-expressing cells; stronger effect = lower value; 100,000 tested, 4% active; B-score at 10 µM;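 active = single-dose well whose peak fluorescence ratio is a statistical outlier from its plate by either plate-standardised score or position-corrected B-score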
CYP2C9 activ: human CYP2C9 activators, primary screen, biochemical, luminescence; Cytochrome P450 2C9 (Homo sapiens), P11712; recombinant CYP2C9, luciferin-H conversion; stronger effect = higher value; factor 1 = untreated enzyme, 0 = blocked; activation factor at 5 µM; 96,000 tested, 1.4% active;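 active = activation factor of 2 or more for CYP2C9 at a 5 µM dose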
CYP2C19 inh: blockers of cytochrome P450 2C19 activity – biochemical, luminescence, ADME assay, primary screen; 96,000 tested, 21% active; CYP2C19 Supersomes, luciferin-H EGE luminescence, 30 min; inhibition, % at 5 µM;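 active = CYP2C19 inhibition above a set limit at 5 µM in the primary screen, cut at about 50% in these data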
Target sequence (P33261 whole entry, looked up): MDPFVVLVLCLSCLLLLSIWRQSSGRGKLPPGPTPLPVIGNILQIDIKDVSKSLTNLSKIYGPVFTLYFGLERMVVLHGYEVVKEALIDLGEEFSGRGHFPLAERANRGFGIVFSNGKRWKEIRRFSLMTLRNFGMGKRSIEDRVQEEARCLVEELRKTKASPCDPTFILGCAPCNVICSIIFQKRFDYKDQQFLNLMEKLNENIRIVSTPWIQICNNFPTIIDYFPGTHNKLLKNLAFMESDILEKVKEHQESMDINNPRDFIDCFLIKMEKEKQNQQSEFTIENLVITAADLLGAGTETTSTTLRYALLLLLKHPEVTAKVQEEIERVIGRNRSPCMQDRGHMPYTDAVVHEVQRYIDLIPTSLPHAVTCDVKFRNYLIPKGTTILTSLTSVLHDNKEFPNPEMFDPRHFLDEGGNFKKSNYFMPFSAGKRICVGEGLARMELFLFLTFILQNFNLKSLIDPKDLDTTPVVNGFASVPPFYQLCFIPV
CYP2C19 activ: human CYP2C19 activators, primary screen, biochemical, luminescence. Cytochrome P450 2C19 (Homo sapiens), P33261. recombinant CYP2C19, luciferin-H EGE luminescence; stronger effect = higher value; 0 = fully inhibited enzyme, 1 = untreated enzyme. activation factor at 5 µM. 96,000 tested, under 10 active;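 active = activation factor of at least 2 at 5 µM in the primary screen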
Of the large screens only hits and unclear results are named; the others gave an inactive call; [ ] = dose if it differs, or a comment. Rows were chosen to be rich in hits. Some 27% of all compounds tested hit in one or more screens of this group.

COc1ccc(N(CC(=O)N2CCCC(C)C2)S(=O)(=O)c2c(C)nn(C)c2C)cc1 (stereo not given)	CYP2C19 inh 53
Cn1nnnc1SCC(=O)Nc1ccccc1N1CCCCC1	none (no result: CYP2C9 inh, CYP2C9 activ, CYP2C19 inh, CYP2C19 activ)
CC1CN(C(=O)c2ccc(COCC(F)(F)F)o2)CC(C)O1 (stereo not given)	none
COc1cccc(-c2nc(=S)c3c(n2CCCO)CCCC3)c1	none
O=C1CC(C(=O)Nc2cccc3ccccc23)C2(CCCC2)O1 (stereo not given)	none
Cc1oc(=O)c(NC(=O)c2cccc(Cl)c2)cc1C(=O)c1ccccc1	none
CN(C)S(=O)(=O)c1cccc(C(=O)N(Cc2ccc(F)cc2)Cc2ccco2)c1	CYP2C9 inh 50.8, Cav3 T inh -4.46
CC(C)CCn1cnc2c(c1=O)c1nc3ccccc3nc1n2Cc1ccc2c(c1)OCO2	none
O=[N+]([O-])c1ccccc1/C=N/N1CCN(c2ccc(Cl)cc2)CC1	none
C=C(C)C(=O)Nc1cccc(C2=NOC3(C2)C[C@@H](C(N)=O)N(C(=O)C2(C)CC2)C3)c1 (stereo not given in full)	none (no result: CYP2C9 inh, Rev-RRE block, CYP2C9 activ, CYP2C19 inh, CYP2C19 activ)
O=C(CSc1nc2ccc([N+](=O)[O-])cc2[nH]1)NCCc1ccccc1	CYP2C9 inh 81, CYP2C19 inh 82
COc1ccccc1C(=O)N/C(=C\c1ccc(Br)cc1)C(=O)NCCO	none
CCc1nnc(NC(=O)CSc2nnc3scc(-c4ccc(C)cc4)n23)s1	none (no result: CYP2C9 inh, CYP2C9 activ, CYP2C19 inh, CYP2C19 activ)
Cn1c(N)c(C(=O)COC(=O)C2(c3ccc(F)cc3)CCCC2)c(=O)n(C)c1=O	none (no result: Rev-RRE block)
COc1ccc2c(CC(=O)N3CCc4ccccc43)coc2c1	CYP2C19 inh 64
CCC(=O)Nc1cc(C)c(NC(=O)c2ccccc2OC)cn1	CYP2C9 activ 2.6
CCOC(=O)Cn1c(-c2ccccn2)nc2ccccc21	CYP2C19 inh 51
CC(=O)NC(CC(=O)Nc1ccc(S(=O)(=O)N2CCCC2)cc1)c1ccccc1 (stereo not given)	CYP2C9 inh 52
O=C(CSc1nnc2ccccn12)NCc1cccs1	none (no result: Rev-RRE block)
Cc1nnc(N2C(=O)C(O)=C(C(=O)c3ccco3)C2c2ccc(C(C)(C)C)cc2)s1 (stereo not given)	Rev-RRE block 92[fluorescence artefact?], Cav3 T inh -3.7 (no result: CYP2C9 inh, CYP2C9 activ, CYP2C19 inh, CYP2C19 activ)
CCCC(=O)c1c[nH]c(C(=O)NCc2ccco2)c1	none
Brc1ccccc1OCCOCCOc1cccc2cccnc12	Cav3 T inh -4.7 (no result: CYP2C9 inh, CYP2C9 activ, CYP2C19 inh, CYP2C19 activ)
COc1ccc(/C(O)=C2\C(=O)C(=O)N(CCCN(C)C)C2c2ccccc2F)cc1Cl (stereo not given)	none (no result: Rev-RRE block, Cav3 T inh)
Cc1ccc(C(c2nnnn2Cc2cccs2)N2CCN(Cc3ccc4c(c3)OCO4)CC2)cc1 (stereo not given)	CYP2C19 inh 62 (no result: Rev-RRE block)
COC(=O)c1cccc(Oc2nc3c(c(=O)n(C)c(=O)n3C)n2C(C)C)c1	CYP2C9 inh 75 (no result: Cav3 T inh)
COc1ccccc1CNC(=O)c1cccc(N(C)C)c1	CYP2C9 activ 2.3
O=C(Nc1ccccc1C(=O)O)c1ccc(Cl)c(S(=O)(=O)N2CCOCC2)c1	CYP2C9 inh 75
Cc1cccc(C)c1Nc1nc2ccccc2o1	CYP2C9 inh 64.3 (no result: Rev-RRE block)
Fc1ccc(CNc2ncnc3c2cnn3-c2ccccc2)cc1	CYP2C9 inh 58.3
Cc1cc(C(=O)Nc2cccc(C(=O)O)c2)oc1C	CYP2C19 inh 66 (no result: Rev-RRE block)
Cc1noc(C(=O)NCc2ccc(F)cc2)c1Cl	none
COc1ccc(OC)c2c1sc(=NC(=O)c1cccc(N3C(=O)CCC3=O)c1)n2C	none
Cc1c(C(=O)NCc2cccnc2)oc2ccc(S(=O)(=O)N3CCCCCC3)cc12	CYP2C9 inh 51 (no result: Rev-RRE block)
Cc1c(NC(=O)CN2C(=O)c3cccc4cccc2c34)c(=O)n(-c2ccccc2)n1C	none
CCC(C)(C)n1nnnc1C(c1ccccn1)N1CCN(c2cccc(OC)c2)CC1 (stereo not given)	none (no result: CYP2C9 inh, CYP2C9 activ, CYP2C19 inh, CYP2C19 activ)
Cc1ccc(Cl)c(OCC(=O)NCc2ccco2)c1	none
CC(=O)N(C(C)=O)C1=C(C#N)C2(CCCCC2)Cc2ccccc21	Cav3 T inh -6.3
c1cc2c(cc1C1CCCN1)OCCCO2 (stereo not given)	none
Cn1cccc1C(=O)NC(=O)COC(=O)c1ccccc1O	none
CN(C)c1ccnc(N(Cc2ccccc2)Cc2ccccc2)c1C#N	CYP2C9 inh 95.0, CYP2C19 inh 96.2
CC(OC1=CC(=O)CCC1)C(=O)c1ccccc1 (stereo not given)	none
COc1ccc(C(=O)Nc2cc(C(F)(F)F)ccc2Cl)cc1OC	CYP2C9 activ 2.5
CCC(C)(C)NC(=O)C(c1cccn1C)N(C(=O)Cn1nnc2ccccc21)c1ccc(F)cc1 (stereo not given)	none
CCCC1C2C(=O)N(c3ccccc3OC)C(=O)C2ON1c1ccccc1 (stereo not given)	CYP2C9 inh 69.8, CYP2C19 inh 94.8
O=C(NC(=S)N1CCCc2ccccc21)c1ccccc1	CYP2C19 inh 51
Cc1ccc(S(=O)(=O)c2ccc(Oc3cccc(C)c3)cc2)cc1	CYP2C9 inh 52.7
Cc1cc2ccccc2c(=O)n1CC(=O)NCC(=O)N1CCCC(C)C1 (stereo not given)	none
Cc1ccc(N2CCN(/N=C/c3sccc3C)CC2)cc1	CYP2C9 activ 2.8
c1ccc(C(c2nnnn2Cc2ccco2)N2CCN(C3CCCC3)CC2)cc1 (stereo not given)	none (no result: Rev-RRE block)
CC(C(=O)NC1CCCC1)N(Cc1ccc2c(c1)OCO2)C(=O)c1snc(C(N)=O)c1N (stereo not given)	CYP2C9 inh 82, CYP2C19 inh 99
CC1CCCN(CC(O)CN)C1 (stereo not given)	none (no result: CYP2C9 inh, CYP2C9 activ, CYP2C19 inh, CYP2C19 activ)
O=c1oc(-c2ccccc2F)nc2c1cnn2-c1ccccc1	none
CCC(=O)Nc1cc(C)c(NC(=O)c2ccco2)cn1	none
COc1ccc(OC)c2c1sc(=NC(=O)C(C)C)n2C	CYP2C9 inh 71, CYP2C19 inh 71
CCOc1cc(NC(=S)Nc2ccccc2OC)c(OCC)cc1NC(=O)c1ccccc1C	none
COC(=O)c1ccc(Sc2ccc(C)cc2)c(N)c1	none
Cc1cc2ccccc2nc1SCC(=O)Nc1nc(-c2ccccc2)cs1	none
CC(c1nc2ccccc2o1)N1C(=O)c2ccccc2C1=O (stereo not given)	none (no result: CYP2C9 inh, CYP2C9 activ, CYP2C19 inh, CYP2C19 activ)
COc1ccc(C2C3=C(N=C4SCC(=O)N42)c2ccccc2CC3)cc1 (stereo not given)	CYP2C9 inh 91, CYP2C19 inh 95
CC(C)C(=O)Nc1ccc(NC(=O)c2cccnc2)cn1	none
COc1ccc(Br)cc1/C=N/NC(=O)CNC(=O)/C=C/c1ccccc1	Cav3 T inh -7.6
CCOC(=O)CSc1nc2sc3c(c2c(=O)n1CC)CC(C)(C)OC3	none
CCCS(=O)(=O)N1CCCC(c2nc(-c3cccc(OC)c3)no2)C1 (stereo not given)	CYP2C9 inh 76.9, Cav3 T inh -4.01, CYP2C19 inh 80.2
CCOC(=O)CC(=O)CSc1nc2c(C)c(C)ccc2cc1C	CYP2C9 inh 54, CYP2C19 inh 61
